Measurements reported in ChEMBL document CHEMBL1275350, “First in class, potent, and orally bioavailable NADPH oxidase isoform 4 (Nox4) inhibitors for the treatment of idiopathic pulmonary fibrosis” (J Med Chem, 2010).

What was measured:
[1] = Inhibition of chloride channel at 10 uM
[2] = biological target: MAP kinase p38 (Homo sapiens) (UniProt O15264+Q15759+Q16539+P53778); experiment: Inhibition of human p38 MAP kinase at 10 uM; assay type: protein assay
[3] = Volume of distribution at steady state in Sprague-Dawley rat at 5 mg/kg, iv; assay type: ADME, organism-based; parameters: dose 5 mg/kg, route intravenous; conditions: in vivo, read-out: Vdss
Procedure, shortened: (§1)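 Parallel design in male rats, three per group. Group 1: 5 mg/kg iv in EDPW (10% EtOH, 10% DMA, 30% PG, 50% water). Group 2: 10 mg/kg oral in aqueous 0.5% CMC with 0.25% Tween 20. Carotid cannula blood drawn up to 24 h. Plasma measured by LC/MS/MS (LLOQ 1.00 ng/mL), noncompartmental analysis.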

Cytochrome P450 3A4 = Cytochrome P450 3A4 (Homo sapiens, UniProt P08684); experiment: Inhibition of human CYP3A4; assay type: ADME
Procedure, shortened: (§2)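 Recombinant human CYP isoforms with isoform-specific probe substrates and NADPH. Compound at 0.1–25 μM, final DMSO 0.3%. Metabolites measured by mass spectrometry, except CYP1A2, which used a fluorescent metabolite. IC50 derived from the decrease in metabolite formation compared with vehicle control.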

Rattus norvegicus = species: Rattus norvegicus; experiment: Inhibition of rat AMPK at 10 uM
[4] = biological target: Phosphatidylinositol 4,5-bisphosphate 3-kinase catalytic subunit alpha isoform (Homo sapiens) (UniProt P42336); experiment: Inhibition of PI3Kalpha at 10; conditions: concentration not given here
NADPH oxidase 1 = NADPH oxidase 1 (Homo sapiens, UniProt Q9Y5S8); experiment: Inhibition of human NOX1 overexpressed in […] cell membrane assessed as ROS production by cell free assay in presence of NADPH; conditions: in the assay text read “T-REx-CHO cell membrane” for “human PMN cell membrane”
Procedure, shortened: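 Membranes from T-REx-CHO cells stably co-transfected with human NOX1, p22, NOXA1 and NOXO1, induced with tetracycline (1 μg/mL, 24 h), prepared on a 17/40% sucrose gradient. Incubated in PBS with Amplex Red, HRP and cofactors, then NADPH added. Compound at 1 nM–100 μM, 20 min at 37 °C. Ki by Cheng-Prusoff, at least three experiments in triplicate.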

Cytochrome P450 2C19 = Cytochrome P450 2C19 (Homo sapiens, UniProt P33261); experiment: Inhibition of human CYP2C19; assay type: ADME; procedure, shortened: as §2
[5] = Oral bioavailability in Sprague-Dawley rat at 10 mg/kg; assay type: ADME, organism-based; conditions: in vivo; procedure, shortened: as §1
[6] = biological target: Protein kinase C alpha type (Homo sapiens) (UniProt P17252); experiment: Inhibition of human PKCalpha at 10 uM
[7] = biological target: Myeloperoxidase (Homo sapiens) (UniProt P05164); experiment: Inhibition of human myeloperoxidase at 10 uM
[8] = Inhibition of sodium channel at 10 uM
NADPH oxidase 4 = biological target: T1, NADPH oxidase 4 (Homo sapiens, UniProt Q9NPH5); experiment: Inhibition of human NOX4 overexpressed in T-REx-293 cell membrane assessed as ROS production by cell free assay in presence of NADPH; conditions: in the assay text read “T-REx-293 cell membrane” for “human PMN cell membrane”
T1 sequence (Q9NPH5 whole entry): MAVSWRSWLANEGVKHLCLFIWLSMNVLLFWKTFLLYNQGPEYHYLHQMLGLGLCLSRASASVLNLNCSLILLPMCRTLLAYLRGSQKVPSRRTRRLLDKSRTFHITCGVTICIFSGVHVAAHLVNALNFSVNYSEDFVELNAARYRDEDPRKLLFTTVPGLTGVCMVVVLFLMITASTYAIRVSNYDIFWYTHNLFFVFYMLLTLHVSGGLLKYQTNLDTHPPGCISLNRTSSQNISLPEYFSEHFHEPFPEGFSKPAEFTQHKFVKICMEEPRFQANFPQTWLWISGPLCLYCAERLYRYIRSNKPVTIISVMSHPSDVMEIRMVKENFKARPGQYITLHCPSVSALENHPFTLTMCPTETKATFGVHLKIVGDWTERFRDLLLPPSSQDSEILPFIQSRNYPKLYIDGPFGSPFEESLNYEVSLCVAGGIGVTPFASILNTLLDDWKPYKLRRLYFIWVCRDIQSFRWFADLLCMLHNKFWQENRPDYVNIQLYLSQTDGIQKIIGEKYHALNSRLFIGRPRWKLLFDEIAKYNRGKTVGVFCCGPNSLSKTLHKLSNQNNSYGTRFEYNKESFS
Procedure, shortened: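 hNOX4 T-REx-293 cells induced with tetracycline (1 μg/mL, 24 h), sonicated in sucrose/NaCl/EGTA PBS buffer pH 7.4, membranes taken from a sucrose gradient. NADPH-triggered ROS measured by Amplex Red/HRP in PBS, with compound at 1 nM–100 μM, 20 min at 37 °C. Ki by Cheng-Prusoff from ≥3 triplicate experiments.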

[9] = Clearance in Sprague-Dawley rat at 5 mg/kg, iv; assay type: ADME, organism-based; parameters: dose 5 mg/kg, route intravenous; conditions: in vivo
Procedure, shortened: (§3)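 Parallel design with six male rats: three given 5 mg/kg iv in EDPW (10% EtOH, 10% DMA, 30% PG, 50% water), three given 10 mg/kg orally in aqueous 0.5% CMC with 0.25% Tween 20. Carotid cannula blood sampled up to 24 h. Plasma levels by LC/MS/MS (LLOQ 1.00 ng/mL). Noncompartmental analysis.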

[10] = Inhibition of potassium channel at 10 uM
[11] = biological target: Tyrosine-protein phosphatase non-receptor type 1 (Homo sapiens) (UniProt P18031); experiment: Inhibition of human PTP1B at 10 uM
[12] = Genotoxicity in Salmonella Typhimurium at 100 uM by mini Ames test; assay type: toxicity; conditions: salmonella enterica subsp. enterica serovar typhimurium
[13] = biological target: Protein kinase C delta type (Homo sapiens) (UniProt Q05655); experiment: Inhibition of human PKCdelta at 10 uM
[14] = biological target: Phosphatidylinositol 4,5-bisphosphate 3-kinase catalytic subunit beta isoform (Homo sapiens) (UniProt P42338); experiment: Inhibition of PI3Kbeta at 10; conditions: concentration not given here
[15] = biological target: Nitric oxide synthase, endothelial (Homo sapiens) (UniProt P29474); experiment: Inhibition of eNOS at 10 uM
[16] = biological target: Mitogen-activated protein kinase kinase kinase 5 (Homo sapiens) (UniProt Q99683); experiment: Inhibition of human ASK1 at 10 uM
Plasma = experiment: Unbound fraction in Sprague-Dawley rat 50% plasma protein; assay type: ADME, cell-free
[17] = AUC (infinity) in Sprague-Dawley rat at 10 mg/kg, po; assay type: ADME, organism-based; parameters: time infinity, dose 10 mg/kg, route oral; conditions: plasma; procedure, shortened: as §3
[18] = biological target: Phosphatidylinositol 4,5-bisphosphate 3-kinase catalytic subunit gamma isoform (Homo sapiens) (UniProt P48736); experiment: Inhibition of PI3Kgamma at 10; conditions: concentration not given here
Cytochrome P450 2C9 = Cytochrome P450 2C9 (Homo sapiens, UniProt P11712); experiment: Inhibition of human CYP2C9; assay type: ADME; procedure, shortened: as §2
[19] = biological target: Nitric oxide synthase, inducible (Homo sapiens) (UniProt P35228); experiment: Inhibition of iNOS at 10 uM
Sequence of Nitric oxide synthase, inducible (Homo sapiens) (P35228 whole entry): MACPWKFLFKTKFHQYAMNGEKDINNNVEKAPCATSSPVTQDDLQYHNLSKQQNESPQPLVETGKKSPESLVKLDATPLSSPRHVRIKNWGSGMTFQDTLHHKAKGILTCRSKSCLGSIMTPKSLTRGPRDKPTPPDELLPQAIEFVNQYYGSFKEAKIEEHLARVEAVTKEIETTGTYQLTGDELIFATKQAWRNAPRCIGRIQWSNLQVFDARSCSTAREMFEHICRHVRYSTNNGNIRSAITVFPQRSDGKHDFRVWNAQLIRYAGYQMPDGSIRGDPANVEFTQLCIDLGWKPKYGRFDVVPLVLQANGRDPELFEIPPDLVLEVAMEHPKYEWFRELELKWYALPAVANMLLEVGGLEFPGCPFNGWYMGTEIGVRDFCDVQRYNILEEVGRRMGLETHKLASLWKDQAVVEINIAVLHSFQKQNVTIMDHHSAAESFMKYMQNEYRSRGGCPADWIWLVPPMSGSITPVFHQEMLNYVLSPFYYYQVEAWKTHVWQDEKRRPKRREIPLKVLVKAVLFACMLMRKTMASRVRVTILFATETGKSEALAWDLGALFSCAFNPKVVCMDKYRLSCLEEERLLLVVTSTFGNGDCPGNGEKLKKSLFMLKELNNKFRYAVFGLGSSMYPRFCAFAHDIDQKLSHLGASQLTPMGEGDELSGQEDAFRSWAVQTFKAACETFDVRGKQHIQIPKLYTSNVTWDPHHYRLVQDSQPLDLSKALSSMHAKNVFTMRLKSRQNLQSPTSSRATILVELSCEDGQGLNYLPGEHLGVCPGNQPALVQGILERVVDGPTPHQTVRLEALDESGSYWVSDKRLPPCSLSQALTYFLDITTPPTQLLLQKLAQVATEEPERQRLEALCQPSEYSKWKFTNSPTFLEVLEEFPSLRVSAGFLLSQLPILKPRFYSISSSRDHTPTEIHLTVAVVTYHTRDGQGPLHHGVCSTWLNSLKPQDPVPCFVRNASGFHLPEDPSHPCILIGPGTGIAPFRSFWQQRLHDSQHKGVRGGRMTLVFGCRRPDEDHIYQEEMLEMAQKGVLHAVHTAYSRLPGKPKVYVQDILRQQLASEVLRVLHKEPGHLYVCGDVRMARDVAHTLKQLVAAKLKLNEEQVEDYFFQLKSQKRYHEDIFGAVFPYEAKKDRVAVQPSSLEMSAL

Sequence of Cytochrome P450 2C19 (P33261 whole entry): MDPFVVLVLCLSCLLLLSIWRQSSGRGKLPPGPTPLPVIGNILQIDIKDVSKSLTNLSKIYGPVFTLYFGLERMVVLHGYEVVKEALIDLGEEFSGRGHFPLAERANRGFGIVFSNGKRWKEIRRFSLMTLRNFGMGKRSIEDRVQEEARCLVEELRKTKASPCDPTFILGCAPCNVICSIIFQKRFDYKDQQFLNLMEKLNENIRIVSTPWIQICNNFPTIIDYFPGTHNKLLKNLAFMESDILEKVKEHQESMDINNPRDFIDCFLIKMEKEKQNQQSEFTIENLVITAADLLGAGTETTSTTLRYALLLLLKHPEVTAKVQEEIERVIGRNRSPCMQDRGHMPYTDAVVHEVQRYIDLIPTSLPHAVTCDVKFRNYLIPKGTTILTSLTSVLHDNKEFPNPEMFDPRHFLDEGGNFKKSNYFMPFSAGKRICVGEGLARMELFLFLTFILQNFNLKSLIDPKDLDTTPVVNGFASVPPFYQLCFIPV
Sequence of Phosphatidylinositol 4,5-bisphosphate 3-kinase catalytic subunit alpha isoform (Homo sapiens) (P42336 whole entry, canonical isoform): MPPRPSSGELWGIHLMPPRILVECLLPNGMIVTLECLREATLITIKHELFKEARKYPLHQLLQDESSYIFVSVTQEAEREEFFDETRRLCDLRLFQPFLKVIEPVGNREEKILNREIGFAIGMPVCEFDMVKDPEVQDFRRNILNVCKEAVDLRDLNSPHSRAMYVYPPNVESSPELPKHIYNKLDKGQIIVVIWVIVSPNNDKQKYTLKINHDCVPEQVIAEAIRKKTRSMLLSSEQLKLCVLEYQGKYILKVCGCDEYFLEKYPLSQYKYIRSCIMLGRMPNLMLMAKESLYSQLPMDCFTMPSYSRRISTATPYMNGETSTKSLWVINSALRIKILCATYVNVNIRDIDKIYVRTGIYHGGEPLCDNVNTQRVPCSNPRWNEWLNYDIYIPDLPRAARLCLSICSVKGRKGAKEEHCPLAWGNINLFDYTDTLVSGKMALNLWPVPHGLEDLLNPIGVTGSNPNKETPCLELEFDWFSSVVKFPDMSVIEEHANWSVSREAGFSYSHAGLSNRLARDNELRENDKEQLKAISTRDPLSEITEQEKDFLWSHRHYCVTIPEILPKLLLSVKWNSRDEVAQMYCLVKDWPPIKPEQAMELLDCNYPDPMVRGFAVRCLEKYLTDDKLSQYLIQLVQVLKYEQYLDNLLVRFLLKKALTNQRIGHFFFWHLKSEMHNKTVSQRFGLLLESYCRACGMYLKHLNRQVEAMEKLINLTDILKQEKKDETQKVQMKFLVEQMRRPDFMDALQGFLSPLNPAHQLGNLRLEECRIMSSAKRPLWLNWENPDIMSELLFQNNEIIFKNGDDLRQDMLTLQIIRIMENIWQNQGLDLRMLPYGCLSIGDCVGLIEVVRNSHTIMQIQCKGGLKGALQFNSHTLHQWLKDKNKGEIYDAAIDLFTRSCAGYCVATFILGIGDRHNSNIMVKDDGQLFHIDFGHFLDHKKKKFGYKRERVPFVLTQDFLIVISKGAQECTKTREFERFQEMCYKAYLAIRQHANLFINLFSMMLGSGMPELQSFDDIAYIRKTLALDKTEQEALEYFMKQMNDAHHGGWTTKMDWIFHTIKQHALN
Sequence of Phosphatidylinositol 4,5-bisphosphate 3-kinase catalytic subunit beta isoform (Homo sapiens) (P42338 whole entry, looked up, canonical isoform): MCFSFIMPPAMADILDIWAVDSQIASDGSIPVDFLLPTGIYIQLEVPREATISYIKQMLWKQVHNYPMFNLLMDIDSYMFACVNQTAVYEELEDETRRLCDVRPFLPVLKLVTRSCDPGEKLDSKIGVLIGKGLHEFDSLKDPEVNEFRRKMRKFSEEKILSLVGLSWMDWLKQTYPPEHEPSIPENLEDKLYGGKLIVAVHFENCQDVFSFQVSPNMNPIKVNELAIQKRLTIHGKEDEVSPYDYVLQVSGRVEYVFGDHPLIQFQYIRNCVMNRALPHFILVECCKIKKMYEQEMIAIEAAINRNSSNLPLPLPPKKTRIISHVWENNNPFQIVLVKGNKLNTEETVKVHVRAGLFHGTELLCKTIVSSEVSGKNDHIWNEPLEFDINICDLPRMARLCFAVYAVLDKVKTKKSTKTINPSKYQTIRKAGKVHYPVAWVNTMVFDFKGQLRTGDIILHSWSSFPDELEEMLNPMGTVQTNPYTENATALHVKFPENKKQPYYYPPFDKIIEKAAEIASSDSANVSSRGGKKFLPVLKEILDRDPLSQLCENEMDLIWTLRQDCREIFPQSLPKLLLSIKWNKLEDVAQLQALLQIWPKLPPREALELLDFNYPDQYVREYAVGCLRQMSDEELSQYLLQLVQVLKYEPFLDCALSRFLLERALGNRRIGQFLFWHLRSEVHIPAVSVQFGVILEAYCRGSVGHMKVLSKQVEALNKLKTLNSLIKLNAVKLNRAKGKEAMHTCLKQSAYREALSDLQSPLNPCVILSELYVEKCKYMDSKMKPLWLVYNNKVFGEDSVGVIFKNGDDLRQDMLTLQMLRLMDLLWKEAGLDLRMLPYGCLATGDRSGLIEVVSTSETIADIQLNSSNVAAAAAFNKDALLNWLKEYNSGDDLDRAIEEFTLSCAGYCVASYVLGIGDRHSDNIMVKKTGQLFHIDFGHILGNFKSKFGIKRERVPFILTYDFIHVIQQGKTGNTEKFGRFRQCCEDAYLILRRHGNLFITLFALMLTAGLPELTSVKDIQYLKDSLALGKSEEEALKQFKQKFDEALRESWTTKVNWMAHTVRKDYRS
Sequence of Protein kinase C delta type (Homo sapiens) (Q05655 whole entry, looked up, canonical isoform): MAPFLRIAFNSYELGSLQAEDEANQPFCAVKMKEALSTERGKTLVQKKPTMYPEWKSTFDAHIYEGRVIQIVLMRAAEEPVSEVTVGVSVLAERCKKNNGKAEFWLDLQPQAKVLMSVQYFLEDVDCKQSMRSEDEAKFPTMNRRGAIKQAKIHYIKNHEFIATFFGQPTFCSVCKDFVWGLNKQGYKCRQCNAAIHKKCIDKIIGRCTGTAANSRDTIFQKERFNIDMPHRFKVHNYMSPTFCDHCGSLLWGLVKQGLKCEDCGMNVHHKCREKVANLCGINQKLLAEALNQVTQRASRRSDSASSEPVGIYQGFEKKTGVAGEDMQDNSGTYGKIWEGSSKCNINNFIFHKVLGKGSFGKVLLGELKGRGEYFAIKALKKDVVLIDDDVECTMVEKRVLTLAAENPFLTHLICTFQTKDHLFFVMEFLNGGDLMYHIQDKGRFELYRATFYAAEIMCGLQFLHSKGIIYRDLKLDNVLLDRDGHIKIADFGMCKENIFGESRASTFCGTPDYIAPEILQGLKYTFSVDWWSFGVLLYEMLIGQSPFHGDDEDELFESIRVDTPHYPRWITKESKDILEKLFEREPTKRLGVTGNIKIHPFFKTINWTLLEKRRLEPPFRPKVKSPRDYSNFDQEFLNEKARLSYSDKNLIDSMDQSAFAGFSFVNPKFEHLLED
Sequence of Myeloperoxidase (Homo sapiens) (P05164 165-273 limits assumed): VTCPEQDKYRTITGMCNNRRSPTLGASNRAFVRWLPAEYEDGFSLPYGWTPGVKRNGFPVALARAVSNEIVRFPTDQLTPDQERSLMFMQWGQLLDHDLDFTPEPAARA
Sequence of Myeloperoxidase (Homo sapiens) (P05164 279-745 limits assumed): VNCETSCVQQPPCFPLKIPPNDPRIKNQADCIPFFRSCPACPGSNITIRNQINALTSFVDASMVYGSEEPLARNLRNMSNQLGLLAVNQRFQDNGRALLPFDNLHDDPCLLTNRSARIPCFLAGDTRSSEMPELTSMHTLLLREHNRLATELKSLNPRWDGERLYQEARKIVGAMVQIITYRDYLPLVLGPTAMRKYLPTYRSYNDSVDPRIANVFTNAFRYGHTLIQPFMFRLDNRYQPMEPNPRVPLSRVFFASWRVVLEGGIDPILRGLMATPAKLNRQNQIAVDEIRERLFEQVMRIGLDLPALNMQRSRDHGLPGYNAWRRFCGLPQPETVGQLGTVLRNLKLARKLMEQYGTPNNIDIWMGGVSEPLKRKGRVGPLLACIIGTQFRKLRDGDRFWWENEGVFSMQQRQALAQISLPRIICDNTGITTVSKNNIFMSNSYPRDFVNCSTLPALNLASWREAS

inhibition [1]: 0%
inhibition [2]: 10%
Vd [3]: 1.08 L/kg
IC50 (Cytochrome P450 3A4): 20.9 µM
inhibition (Rattus norvegicus): 0%
inhibition [4]: 0%
Ki (NADPH oxidase 1): 0.16 µM
IC50 (Cytochrome P450 2C19): > 25 µM
bioavailability [5]: 54%
inhibition [6]: 0%
inhibition [7]: 0%
inhibition [8]: 4%
Ki (NADPH oxidase 4): 0.165 µM
clearance [9]: 7.83 mL/min/kg
inhibition [10]: 0%
inhibition [11]: 0%
inhibition [13]: 0%
inhibition [14]: 0%
inhibition [15]: 6%
inhibition [16]: 0%
Fu (Plasma): 20.5%
AUC(0-inf) [17]: 10900 ng·h/mL
inhibition [18]: 0%
IC50 (Cytochrome P450 2C9): > 25 µM
inhibition [19]: 0%
SMILES: Cc1c2c(=O)n(-c3ccccc3Cl)[nH]c2cc(=O)n1Cc1ccccn1
Activity [12]: Non-toxic
